pKi: −log10 of the molar value.
Experiments:
Adenosine receptor A1 = target: T1, Adenosine receptor A1 (Bos taurus, UniProt P28190); test: Displacement of [3H]CHA from Adenosine A1 receptor in bovine cortical membranes.; type: cell membranes
T1 sequence (P28190 whole entry): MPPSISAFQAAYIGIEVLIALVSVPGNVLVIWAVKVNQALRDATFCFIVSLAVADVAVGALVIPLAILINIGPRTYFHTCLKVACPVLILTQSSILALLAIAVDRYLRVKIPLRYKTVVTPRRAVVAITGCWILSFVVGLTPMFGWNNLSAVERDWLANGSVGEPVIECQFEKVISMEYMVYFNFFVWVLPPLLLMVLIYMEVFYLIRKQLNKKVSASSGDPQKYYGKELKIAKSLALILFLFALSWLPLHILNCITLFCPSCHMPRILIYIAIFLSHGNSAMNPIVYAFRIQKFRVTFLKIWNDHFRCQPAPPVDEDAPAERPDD
Summary of the method: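 Compounds were dissolved in DMSO (≤2% in assay) and tested at six or more concentrations. n = 4 independent experiments in triplicate. Ki and IC50 ± SEM came from iterative curve fitting. Protein was measured with BSA as standard after NaOH (0.75 N) solubilization.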

[1] = target: Adenosine receptor A2a (Bos taurus); test: Displacement of [3H]- CGS-21680 from Adenosine A2a receptor in bovine striatal membranes.

Compound	pKi (Adenosine receptor A1)	pKi [1]
CC(=O)CNc1nc(-c2ccccc2)nc2nc(C(C)C)cn12	5.63	–
Cc1cn2c(NC34C[C@H]5C[C@@H](C3)C[C@@H](C4)C5)nc(-c3ccccc3)nc2n1	6.29	< 5.00
CC(=O)CNc1nc(-c2ccccc2)nc2nc(-c3ccccc3)cn12	< 5.00	–
Cc1cn2c(NCc3ccccc3)nc(-c3ccccc3)nc2n1	5.41	–
CCc1cn2c(NCC(C)=O)nc(-c3ccccc3)nc2n1	< 5.00	–
CCC(=O)CNc1nc(-c2ccccc2)nc2nc(C)cn12	< 5.00	< 5.00
Cc1cn2c(N)nc(-c3ccccc3)nc2n1	6.48	–
CC(=O)Nc1nc(-c2ccccc2)nc2nc(C)cn12	6.07	< 5.00

The next molecules have a higher pKi (Adenosine receptor A1) than those just listed; values first:

pKi (Adenosine receptor A1)	pKi [1]	Compound
7.92	< 5.00	CC(=O)CNc1nc(-c2ccccc2)nc2nc(C)cn12
7.57	–	Cc1cn2c(NC(=O)c3ccccc3)nc(-c3ccccc3)nc2n1
7.64	5.49	CC(=O)Nc1nc(-c2ccccc2)nc2nc(-c3ccccc3)cn12
6.64	–	Cc1cn2c(NCC3CCCCC3)nc(-c3ccccc3)nc2n1
7.39	5.39	Cc1cn2c(NC3CCCC3)nc(-c3ccccc3)nc2n1
8.24	< 5.00	CC(C)c1cn2c(NC(=O)C3CCCC3)nc(-c3ccccc3)nc2n1
7.77	5.60	O=C(Nc1nc(-c2ccccc2)nc2nc(-c3ccccc3)cn12)C1CCCC1
6.94	–	Cc1cn2c(NC(=O)C3CCCCC3)nc(-c3ccccc3)nc2n1
8.36	–	Cc1cn2c(NC(=O)C3CCCC3)nc(-c3ccccc3)nc2n1
8.48	–	CCc1cn2c(NC(=O)C3CCCC3)nc(-c3ccccc3)nc2n1

Reference: ChEMBL document CHEMBL1135595, “Design, synthesis and biological evaluation of novel N-alkyl- and N-acyl-(7-substituted-2-phenylimidazo[1,2-a][1,3,5]triazin-4-yl)amines (ITAs) as novel A(1) adenosine receptor antagonists” (J Med Chem, 2002)
